Test results as given in ChEMBL document CHEMBL4038284, “Synthesis of novel quinoline-based 4,5-dihydro-1H-pyrazoles as potential anticancer, antifungal, antibacterial and antiprotozoal agents” (Eur J Med Chem, 2017).
≈ marks a conversion by molar mass, not a printed value.

Legend:
[1] = test system: Trypanosoma cruzi; experiment: Antitrypanosomal activity against Trypanosoma cruzi Tulahuen intracellular amastigote harboring LacZ infected in human U937 cells after 72 hrs by CPRG/Nonidet reagent based spectrophotometric method; assay type: functional, cell-based; conditions: U-937, 72 h
Procedure, shortened: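 U-937 cells at 2.5 × 10^5 cells/mL in RPMI-1640 with 10% serum and 0.1 µg/mL PMA were infected with β-galactosidase-transfected Tulahuen epimastigotes at 5 parasites per cell. Infected cells were exposed to 50, 12.5, 3.125 and 0.78 µg/mL for 72 h. CPRG (100 uM) and 0.1% Nonidet P-40 were added for 3 h, read at 570 nm. EC50 by Probit. Triplicate, at least two experiments; benznidazole as reference.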

[2] = test system: Staphylococcus aureus; experiment: Antibacterial activity against methicillin-resistant Staphylococcus aureus ATCC 43300 after 24 hrs by resazurin dye based microdilution assay; assay type: functional; conditions: ATCC 43300, 24 h
Procedure, shortened: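 Broth microdilution in Mueller Hinton broth, inoculum 5 × 10^5 – 8 × 10^5. Compound stocks diluted in MHB with 5% DMSO and 0.1% Tween 80. Incubation 24 h at 35-37 °C. MIC is the lowest concentration with visible growth inhibition and/or by resazurin (1 mg/mL) read-out. Gentamicin as control. Run in duplicate, replicated at least three times.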

[3] = test system: Staphylococcus aureus; experiment: Antibacterial activity against vancomycin-intermediate Staphylococcus aureus after 24 hrs by resazurin dye based microdilution assay; assay type: functional
Procedure, shortened: (§1)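 MIC taken as the lowest concentration giving visible inhibition and/or by resazurin (1 mg/mL). Gentamicin was the control. Run in duplicate, repeated at least three times.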

[4] = test system: Cryptococcus neoformans; experiment: Growth inhibition of Cryptococcus neoformans ATCC 32264 at 62.5 ug/ml incubated for 48 hrs under dark condition by broth microdilution method relative to control; assay type: functional; conditions: ATCC 32264, 48 h, read-out: GI
Procedure, shortened: (§2)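 CLSI M27-A3 broth microdilution in RPMI-1640, DMSO ≤1%. Inoculum 1-5 × 10^3 CFU/mL. Incubated 48 h at 30 °C, dark. % inhibition = 100 − (OD405 test − sterility control)/(OD405 growth control − sterility control), with growth and sterility control wells. Triplicate.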

[5] = test system: Candida albicans; experiment: Growth inhibition of Candida albicans ATCC 10231 at 125 ug/ml incubated for 48 hrs under dark condition by broth microdilution method relative to control; assay type: functional; conditions: ATCC 10231, 48 h, read-out: GI; procedure, shortened: as §2
[6] = test system: Neisseria gonorrhoeae; experiment: Antibacterial activity against beta lactamase positive Neisseria gonorrhoeae ATCC 31426 by oxidase test; assay type: functional
Procedure, shortened: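 Agar dilution MIC on GC agar with 1% isovitalex containing increasing compound concentrations. Plates inoculated with about 1×10^4 CFU (5 µL). MIC is the lowest concentration that inhibited growth, with growth confirmed by oxidase test. Run in duplicate, repeated at least three times.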

[7] = test system: Candida albicans; experiment: Growth inhibition of Candida albicans ATCC 10231 at 62.5 ug/ml incubated for 48 hrs under dark condition by broth microdilution method relative to control; assay type: functional; conditions: ATCC 10231, 48 h, read-out: GI; procedure, shortened: as §2
[8] = test system: Staphylococcus aureus; experiment: Antibacterial activity against methicillin-sensitive Staphylococcus aureus ATCC 25923 after 24 hrs by resazurin dye based microdilution assay; assay type: functional; conditions: ATCC 25923, 24 h; procedure, shortened: as §1
[9] = test system: Cryptococcus neoformans; experiment: Growth inhibition of Cryptococcus neoformans ATCC 32264 at 125 ug/ml incubated for 48 hrs under dark condition by broth microdilution method relative to control; assay type: functional; conditions: ATCC 32264, 48 h, read-out: GI; procedure, shortened: as §2
[10] = test system: Leishmania panamensis; experiment: Antileshmanial activity against EpiR/GFP fused Leishmania panamensis MHOM/CO/87/UA140 intracellular amastigotes infected in human […] cells after 72 hrs by flow cytometric method; assay type: functional, cell-based; conditions: MHOM/CO/87/UA140, 72 h
Procedure, shortened: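 PMA-treated U-937 cells (3 × 10^5 cells/mL) infected with stationary-phase GFP L. panamensis promastigotes (15:1), 3 h at 34 °C, then washed. After 24 h, compounds added at 50, 12.5, 3.125 and 0.78 µg/mL for 72 h at 37 °C. EC50 by Probit; triplicate, two experiments.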

[11] = test system: Klebsiella pneumoniae; experiment: Antibacterial activity against carbapenemase positive Klebsiella pneumoniae BAA 1705 after 24 hrs by resazurin dye based microdilution assay; assay type: functional; conditions: BAA 1705, 24 h; procedure, shortened: as §1
[12] = test system: Candida albicans; experiment: Growth inhibition of Candida albicans ATCC 10231 at 7.8 ug/ml incubated for 48 hrs under dark condition by broth microdilution method relative to control; assay type: functional; conditions: ATCC 10231, 48 h, read-out: GI; procedure, shortened: as §2
[13] = test system: Cryptococcus neoformans; experiment: Growth inhibition of Cryptococcus neoformans ATCC 32264 at 250 ug/ml incubated for 48 hrs under dark condition by broth microdilution method relative to control; assay type: functional; conditions: ATCC 32264, 48 h, read-out: GI; procedure, shortened: as §2
[14] = test system: Candida albicans; experiment: Antifungal activity against Candida albicans ATCC 10231 incubated for 48 hrs under dark condition by broth microdilution method; assay type: functional; conditions: ATCC 10231, 48 h
Procedure, shortened: (§3)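 CLSI M27-A3 broth microdilution in RPMI-1640, DMSO ≤1%, compounds at 250-0.98 µg/mL final. Inoculum 1-5 × 10^3 CFU/mL. Incubated 48 h at 30 °C in a moist dark chamber, read at OD405. MIC80 and MIC50 taken from % inhibition dose-response curves (mean ± SEM, triplicate). Amphotericin B was the positive control.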

[15] = test system: Pseudomonas aeruginosa; experiment: Antibacterial activity against Pseudomonas aeruginosa ATCC 27853 after 24 hrs by resazurin dye based microdilution assay; assay type: functional; conditions: ATCC 27853, 24 h; procedure, shortened: as §1
[16] = test system: U-937; experiment: Cytotoxicity against human U937 cells after 72 hrs by MTT assay; assay type: cell-based; conditions: u-937, 72 h
Procedure, shortened: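 Exponentially growing U-937 at 1 × 10^5 cells/mL in RPMI-1640 with 10% FBS were exposed to 200, 50, 12.5 and 3.125 µg/mL for 72 h at 37 °C, 5% CO2. MTT for 3 h, stopped with isopropanol/SDS, formazan read at 570 nm, blank-corrected. LC50 by Probit from % viability against untreated cells. Triplicate, at least two independent experiments.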

[17] = test system: Candida albicans; experiment: Growth inhibition of Candida albicans ATCC 10231 at 15.62 ug/ml incubated for 48 hrs under dark condition by broth microdilution method relative to control; assay type: functional; conditions: ATCC 10231, 48 h, read-out: GI; procedure, shortened: as §2
[18] = test system: Cryptococcus neoformans; experiment: Antifungal activity against Cryptococcus neoformans ATCC 32264 incubated for 48 hrs under dark condition by broth microdilution method; assay type: functional; conditions: ATCC 32264, 48 h; procedure, shortened: as §3
[19] = test system: Plasmodium falciparum; experiment: Antiplasmodial activity against chloroquine-sensitive Plasmodium falciparum 3D7 assessed as reduction in parasitic LDH activity after 48 hrs by Malstat reagent based […] method; assay type: functional; conditions: 3D7, 48 h
Procedure, shortened: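 Unsynchronized P. falciparum 3D7 at 0.5% parasitemia and 1% hematocrit in RPMI with 3% Albumax II. Exposed to 100, 25, 6.25 and 1.56 µg/mL for 48 h at 37 °C under 90% N2/5% CO2/5% O2. After three freeze-thaw cycles, LDH measured with Malstat and NBT/PES, 1 h in the dark, read at 650 nm. IC50 by Probit; triplicate, ≥2 experiments.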

[20] = test system: Cryptococcus neoformans; experiment: Growth inhibition of Cryptococcus neoformans ATCC 32264 at 3.4 ug/ml incubated for 48 hrs under dark condition by broth microdilution method relative to control; assay type: functional; conditions: ATCC 32264, 48 h, read-out: GI
[21] = test system: Cryptococcus neoformans; experiment: Growth inhibition of Cryptococcus neoformans ATCC 32264 at 15.62 ug/ml incubated for 48 hrs under dark condition by broth microdilution method relative to control; assay type: functional; conditions: ATCC 32264, 48 h, read-out: GI; procedure, shortened: as §2
[22] = test system: Escherichia coli; experiment: Antibacterial activity against Escherichia coli ATCC 25922 after 24 hrs by resazurin dye based microdilution assay; assay type: functional; conditions: ATCC 25922, 24 h; procedure, shortened: as §1
[23] = test system: Cryptococcus neoformans; experiment: Growth inhibition of Cryptococcus neoformans ATCC 32264 at 7.8 ug/ml incubated for 48 hrs under dark condition by broth microdilution method relative to control; assay type: functional; conditions: ATCC 32264, 48 h, read-out: GI; procedure, shortened: as §2
[24] = test system: Candida albicans; experiment: Growth inhibition of Candida albicans ATCC 10231 at 3.4 ug/ml incubated for 48 hrs under dark condition by broth microdilution method relative to control; assay type: functional; conditions: ATCC 10231, 48 h, read-out: GI
[25] = test system: Klebsiella pneumoniae; experiment: Antibacterial activity against ESBL positive Klebsiella pneumoniae ATCC 700603 after 24 hrs by resazurin dye based microdilution assay; assay type: functional; conditions: Klebsiella pneumoniae, 700603, 24 h; procedure, shortened: as §1
[26] = test system: Candida albicans; experiment: Growth inhibition of Candida albicans ATCC 10231 at 250 ug/ml incubated for 48 hrs under dark condition by broth microdilution method relative to control; assay type: functional; conditions: ATCC 10231, 48 h, read-out: GI; procedure, shortened: as §2
[27] = test system: Cryptococcus neoformans; experiment: Growth inhibition of Cryptococcus neoformans ATCC 32264 at 31.25 ug/ml incubated for 48 hrs under dark condition by broth microdilution method relative to control; assay type: functional; conditions: ATCC 32264, 48 h, read-out: GI; procedure, shortened: as §2
[28] = test system: Candida albicans; experiment: Growth inhibition of Candida albicans ATCC 10231 at 31.25 ug/ml incubated for 48 hrs under dark condition by broth microdilution method relative to control; assay type: functional; conditions: ATCC 10231, 48 h, read-out: GI; procedure, shortened: as §2

Row | SMILES | EC50 [1] [µg/mL] | MIC [2] [µg/mL] | MIC [3] [µg/mL] | inhibition of growth at 62.5 µg/mL [4] [%] | inhibition of growth at 125 µg/mL [5] [%] | MIC [6] [µg/mL] | inhibition of growth at 62.5 µg/mL [7] [%] | MIC [8] [µg/mL] | inhibition of growth at 125 µg/mL [9] [%] | EC50 [10] [µg/mL] | MIC [11] [µg/mL] | inhibition of growth at 7.8 µg/mL [12] [%] | inhibition of growth at 250 µg/mL [13] [%] | MIC50 [14] [µg/mL] | MIC80 [14] [µg/mL] | MIC [15] [µg/mL] | LC50 [16] [µg/mL] | inhibition of growth at 15.62 µg/mL [17] [%] | MIC50 [18] [µg/mL] | MIC80 [18] [µg/mL] | further results
1 | CC(=O)N1N=C(c2ccccc2)CC1c1cccc(Nc2ccnc3cc(Cl)ccc23)c1 (stereo not given) | 4.26 (≈ 9.66 µM) | > 1000 | > 1000 | 12.8 | 27.5 | > 1000 | 23.1 | > 1000 | 41.9 | 3.67 (≈ 8.32 µM) | > 1000 | 10.5 | 69.2 | 250 (≈ 567 µM) | ≥ 250 | > 1000 | 5.8 (≈ 13.2 µM) | 19.8 | 250 (≈ 567 µM) | ≥ 250 | EC50 [19]: 12.7 µg/mL (≈ 28.7 µM); inhibition of growth at 3.4 µg/mL [20]: 0%; inhibition of growth at 15.62 µg/mL [21]: 12.2%; MIC [22]: > 1000 µg/mL; inhibition of growth at 7.8 µg/mL [23]: 8.77%; inhibition of growth at 3.4 µg/mL [24]: 5.28%; MIC [25]: > 1000 µg/mL; inhibition of growth at 250 µg/mL [26]: 53.3%; inhibition of growth at 31.25 µg/mL [27]: 12.3%; inhibition of growth at 31.25 µg/mL [28]: 21.2%
2 | Cc1ccc(C2=NN(c3ccc(Cl)cc3)C(c3cccc(Nc4ccnc5cc(Cl)ccc45)c3)C2)cc1 (stereo not given) | 21.9 (≈ 41.9 µM) | > 1000 | > 1000 | 12.9 | 16.2 | > 1000 | 13.1 | > 1000 | 15.9 | 49.4 (≈ 94.4 µM) | > 1000 | 5.67 | 22.8 | ≥ 250 | ≥ 250 | > 1000 | > 200 | 7.27 | ≥ 250 | ≥ 250 | EC50 [19]: 13.7 µg/mL (≈ 26.2 µM); inhibition of growth at 3.4 µg/mL [20]: 0%; inhibition of growth at 15.62 µg/mL [21]: 6.99%; MIC [22]: > 1000 µg/mL; inhibition of growth at 7.8 µg/mL [23]: 6.57%; inhibition of growth at 3.4 µg/mL [24]: 0%; MIC [25]: > 1000 µg/mL; inhibition of growth at 250 µg/mL [26]: 36.5%; inhibition of growth at 31.25 µg/mL [27]: 10.9%; inhibition of growth at 31.25 µg/mL [28]: 8.37%
